Results as given in ChEMBL document CHEMBL1142893, “Synthesis and biological evaluation of novel 5(H)-phenanthridin-6-ones, 5(H)-phenanthridin-6-one diketo acid, and polycyclic aromatic diketo acid analogs as new HIV-1 integrase inhibitors” (Bioorg Med Chem, 2007).
Active and inactive are the calls of the source. The rule behind the calls is not given here.

What was measured:
[1] = target: T1, Human immunodeficiency virus type 1 integrase (Human immunodeficiency virus 1, UniProt Q7ZJM1); experiment: Inhibition of HIV1 integrase 3'-end processing activity
T1 sequence (Q7ZJM1 whole entry): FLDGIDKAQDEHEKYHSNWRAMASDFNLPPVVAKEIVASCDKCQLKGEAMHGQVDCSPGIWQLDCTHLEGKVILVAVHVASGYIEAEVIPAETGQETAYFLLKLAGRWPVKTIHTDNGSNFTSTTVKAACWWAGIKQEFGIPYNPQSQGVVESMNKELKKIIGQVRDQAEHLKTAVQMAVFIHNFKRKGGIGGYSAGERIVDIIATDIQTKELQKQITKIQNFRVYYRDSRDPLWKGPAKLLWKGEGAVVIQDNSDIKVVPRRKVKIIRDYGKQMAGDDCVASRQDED
Procedure, shortened: (§1)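 Wild-type integrase at 200 nM final was preincubated with inhibitor for 30 min at 30 °C. Reaction buffer: 50 mM NaCl, 1 mM HEPES pH 7.5, EDTA, dithiothreitol, 10% glycerol, 7.5 mM MnCl₂, 0.1 mg/mL BSA, 10 mM 2-mercaptoethanol, 10% DMSO, 25 mM MOPS pH 7.2.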

[2] = target: T1, Human immunodeficiency virus type 1 integrase; experiment: Inhibition of HIV1 integrase strand transfer activity; procedure, shortened: as §1
[3] = tested on: Human immunodeficiency virus 1; experiment: Antiviral activity against HIV1 LAI replication in human PBMC after 5 days; assay type: functional, organism-based; conditions: for EC50 / EC90: Human immunodeficiency virus 1, LAI, 120 h
Procedure, shortened: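 PBMC (10⁷ cells/flask) stimulated 3 days with phytohemagglutinin, then infected with HIV-1 LAI at 100 50% tissue culture infective doses. Cultures were kept 5 days with compound at serial 1-log dilutions. Cells were removed by centrifugation (400g, 10 min, 4 °C), and the clarified supernatant was assayed for reverse transcriptase activity.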

[4] = tested on: PBMC; experiment: Cytotoxicity against human PBMC after 6 days; assay type: cell-based; conditions: 144 h; for IC50: Homo sapiens, PBMC
Procedure, shortened: (§2)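 Uninfected cells (CEM leukemia cells; PBMC from whole blood of healthy donors) cultured with or without compound for 6 days. Afterwards cells were stained with Trypan blue and counted for proliferation and viability. Values reflect effects on cell growth.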

[5] = tested on: CCRF-CEM; experiment: Cytotoxicity against human CEM cells after 6 days; assay type: cell-based; conditions: 144 h; for IC50: Homo sapiens, CCRF-CEM; procedure, shortened: as §2
[6] = tested on: Vero; experiment: Cytotoxicity against Vero cells after 3 days; assay type: cell-based; conditions: Chlorocebus sabaeus, 72 h
[7] = tested on: Human immunodeficiency virus 1; experiment: Antiviral activity against HIV1 LAI replication in MOLT4 cells; assay type: functional, organism-based; conditions: Human immunodeficiency virus 1, LAI, MOLT-4
[8] = Selectivity index, ratio of EC50 for HIV1 LAI to IC50 for human PBMC; assay type: functional

| IC50 [1] | IC50 [2] | Structure (SMILES) | further results |
| --- | --- | --- | --- |
| 92 µM | 16 µM | Cc1ccc2oc3nc(C)c(C(=O)CC(=O)C(=O)O)cc3c(=O)c2c1 | – |
| > 100 µM | 35 µM | Cc1nc2oc3ccccc3c(=O)c2cc1C(=O)CC(=O)C(=O)O | – |
| > 100 µM | 23 µM | O=C(O)C(=O)CC(=O)c1ccc(N2CCOCC2)cc1 | – |
| 449 µM | 109 µM | Cc1cccc2c1[nH]c(=O)c1ccc(C(F)(F)F)cc12 | – |
| 9 µM | 0.38 µM | O=C(O)C(=O)CC(=O)c1cc2ccccc2c2ccccc12 | EC50 [3]: 83.7 µM; EC90 [3]: > 100 µM; IC50 [4]: 83.5 µM; IC50 [5]: 73.1 µM; IC50 [6]: > 100 µM |
| > 500 µM | 500 µM | COc1ccc2[nH]c(=O)c3ccccc3c2c1 | – |
| > 1000 µM | 900 µM | O=c1[nH]c2ccc(C(F)(F)F)cc2c2ccccc12 | – |
| > 500 µM | > 500 µM | COC(=O)C(=O)CC(=O)c1ccc(Br)c(CC(=O)c2ccccc2)c1 | – |
| 1000 µM | > 1000 µM | Cc1cc(C)c2[nH]c(=O)c3ccccc3c2c1 | – |
| 225 µM | 78 µM | O=c1[nH]c2ccc(Br)cc2c2ccccc12 | – |
| > 500 µM | > 500 µM | O=C(O)C(=O)CC(=O)c1ccc(Br)c(CC(=O)c2ccccc2)c1 | – |
| > 500 µM | > 500 µM | O=C(Nc1ccc2[nH]c(=O)c3ccccc3c2c1)c1ccccc1 | – |
| > 500 µM | > 500 µM | N#Cc1ccc(CNc2ccc3[nH]c(=O)c4ccccc4c3c2)cc1 | – |
| > 1000 µM | > 1000 µM | Cc1cccc2c1[nH]c(=O)c1ccccc12 | – |
| 206 µM | 267 µM | Nc1ccc2[nH]c(=O)c3ccccc3c2c1 | – |
| > 500 µM | > 500 µM | N#Cc1cccc(CN(Cc2cccc(C#N)c2)c2ccc3[nH]c(=O)c4ccccc4c3c2)c1 | – |
| 11 µM | 3 µM | Cc1ccc2cc(C(=O)CC(=O)C(=O)O)ccc2c1 | – |
| > 500 µM | 500 µM | Cc1cccc2c1[nH]c(=O)c1ccc(C#N)cc12 | – |
| 500 µM | 62 µM | N#Cc1ccc(CN(Cc2ccc(C#N)cc2)c2ccc3[nH]c(=O)c4ccccc4c3c2)cc1 | – |
| – | – | O=C(O)C(=O)CC(=O)c1cc(OCc2ccccc2)cc(OCc2ccccc2)c1 | Activity [3]: inactive; EC50 [7]: 5.7 µM; Activity ([4]; human, pbmc): Not Active; Activity ([5]; human, ccrf-cem): Not Active; Activity [6]: Not Active |
| > 500 µM | 203 µM | O=C(O)c1ccc2[nH]c(=O)c3ccccc3c2c1 | – |

| IC50 [1] | IC50 [2] | Structure (SMILES) | further results |
| --- | --- | --- | --- |
| > 500 µM | 400 µM | N#Cc1ccc2[nH]c(=O)c3ccccc3c2c1 | – |
| > 500 µM | > 500 µM | N#Cc1cccc(CNc2ccc3[nH]c(=O)c4ccccc4c3c2)c1 | – |
| 500 µM | 100 µM | O=c1[nH]c2ccc(Cl)cc2c2ccccc12 | – |
| – | – | Cc1cn([C@H]2C[C@H](N=[N+]=[N-])[C@@H](CO)O2)c(=O)[nH]c1=O [ZIDOVUDINE] | EC50 [3]: 0.00073 µM; EC90 [3]: 0.019 µM; IC50 [4]: > 100 µM; IC50 [6]: 50 µM |
| > 500 µM | > 500 µM | Cc1cc(C)c2[nH]c(=O)c3ccc(C#N)cc3c2c1 | – |
| 54 µM | 1.7 µM | O=C(O)C(=O)CC(=O)c1c2ccccc2cc2ccccc12 | EC50 [3]: > 100 µM; EC90 [3]: > 100 µM; IC50 [4]: > 100 µM; IC50 [5]: > 100 µM; IC50 [6]: > 100 µM |
| 400 µM | 65 µM | O=C(O)C(=O)CC(=O)c1ccc2c(c1)[nH]c(=O)c1ccccc12 | – |
| 54 µM | 7 µM | O=C(O)C(=O)CC(=O)c1ccc2ccccc2c1 | – |
| 102 µM | 27 µM | COC(=O)C(=O)CC(=O)c1ccc(-c2ccccc2C(=O)OC)c([N+](=O)[O-])c1 | – |
| 25 µM | 2.7 µM | O=C(O)C(=O)CC(=O)c1ccc2ccc3ccccc3c2c1 | EC50 [3]: 8 µM; EC90 [3]: 72.8 µM; IC50 [4]: 81 µM; Selectivity index [8]: 10; IC50 [5]: 56.4 µM; IC50 [6]: > 100 µM |
| > 500 µM | 500 µM | CC(=O)Nc1ccc2[nH]c(=O)c3ccccc3c2c1 | – |
| > 500 µM | 415 µM | O=c1[nH]c2ccc(S(=O)(=O)c3ccccc3)cc2c2ccccc12 | – |
| > 500 µM | > 500 µM | CCNc1ccc2[nH]c(=O)c3ccccc3c2c1 | – |
| 26 µM | 7 µM | COC(=O)c1ccccc1-c1ccc(C(=O)CC(=O)C(=O)O)cc1[N+](=O)[O-] | – |
| > 500 µM | > 500 µM | Cc1cccc2c1[nH]c(=O)c1cc(C#N)ccc12 | – |
| 300 µM | 333 µM | Cc1cc(C)c2[nH]c(=O)c3cc(C#N)ccc3c2c1 | – |
| 7 µM | 0.53 µM | O=C(O)C(=O)CC(=O)c1ccc2ccc3cccc4ccc1c2c34 | – |
| > 500 µM | > 500 µM | Cc1cc(C)c2[nH]c(=O)c3ccc(C(F)(F)F)cc3c2c1 | – |
| 23 µM | 4.8 µM | O=C(O)C(=O)CC(=O)c1ccc2c(ccc3ccccc32)c1 | EC50 [3]: 26.6 µM; EC90 [3]: > 100 µM; IC50 [4]: > 100 µM; IC50 [5]: 16.2 µM; IC50 [6]: 10.8 µM |
| 32 µM | 13 µM | O=C(O)C(=O)CC(=O)c1ccc2cc3ccccc3cc2c1 | – |
